Experimental data from different studies.
Protocols differ between the studies behind these lines.
Target: Tyrosine-protein kinase FRK (FRK, Homo sapiens, UniProt P42685)

`O=C(Nc1cnn(-c2csc(C(=O)NC3COC3)c2)c1)Nc1ccccc1Cl` has a remaining activity of 97.4% (enzyme activity; inhibitor; 5 µM).
`Cc1ccc(Nc2nccc(N(C)c3ccc4c(C)n(C)nc4c3)n2)cc1S(N)(=O)=O` has a remaining signal of 58.1% (cell-free assay; 0.5 µM).
`COc1cc2ncnc(Nc3ccc(Oc4ccccc4)cc3C)c2cc1OC` has an inhibition of 63% (enzyme activity; inhibitor; 1 µM).
With `CCCOc1ccc([C@@H]2[C@@H](C(=O)O)[C@H](c3ccc4c(c3)OCO4)CN2CC(=O)Nc2c(CC)cccc2CC)cc1` the remaining binding was 89% (cell-free assay; competition with immobilised ligand; 1 µM).
For `O=C(Nc1cnn(-c2csc(C(=O)NC3COC3)c2)c1)Nc1c(F)cccc1Cl`, the remaining activity was 95.6% (enzyme activity; inhibitor; 5 µM).
`COc1cc2c(Nc3ccc(Br)cc3F)ncnc2cc1OCC1CCN(C)CC1` has a remaining signal of 79.5% (cell-free assay; 0.5 µM).
With `C[C@H](NC(=O)c1cnc2n1[C@](C)(Cc1ccc(C#N)cc1)C(=O)N2c1cc(Cl)c(F)c(Cl)c1)C(=O)NC1(c2ccccn2)CC1` the remaining binding was 68% (cell-free assay; competition with immobilised ligand; 1 µM).
The inhibition of `CNC(=O)c1cc2c(Oc3ccc(NC(=O)C4(C(=O)Nc5ccc(F)cc5)CC4)cc3)ccnc2cc1OC` is reported as 99% (enzyme activity; inhibitor; radiometric; 1 µM).
The remaining binding of `C[C@@H]1CN(c2cc(-c3n[nH]c4ccc(OC5(C)CC5)cc34)ncn2)C[C@H](C)O1` is reported as 100% (cell-free assay; competition with immobilised ligand; 0.1 µM).
`CC/C(=N\NC(=O)NCc1cccc(O)c1)c1ccc(O)c(C)c1O` has an inhibition of 0.5% (enzyme activity; inhibitor; 0.1 µM).
`CCN(CC)CCNC(=O)c1c(C)[nH]c(/C=C2\C(=O)Nc3ccc(F)cc32)c1C` gave an inhibition of 93% (enzyme activity; inhibitor; 10 µM).
`O=c1c2ccccc2[nH]c(=S)n1CCN1CCC(=C(c2ccc(F)cc2)c2ccc(F)cc2)CC1` has a remaining activity of 100% (enzyme activity; inhibitor; 0.5 µM).
`Cc1nc(N2CC[C@@H](O)C2)ncc1-c1cc(C(F)(F)F)cc2[nH]ncc12` gave a remaining binding of 98% (cell-free assay; competition with immobilised ligand; 1 µM).
`N#CCCc1ccc2c(c1)-c1[nH]c3ccc([N+](=O)[O-])cc3c1CC(=O)N2` gave a remaining signal of 92.7% (cell-free assay; 0.5 µM).
`C[C@@]1(Cc2ccc(C#N)cc2)C(=O)N(c2cc(Cl)cc(Cl)c2)c2ncc(C(=O)NC3(c4nc(C5CCC5)no4)CC3)n21` has a remaining binding of 81% (cell-free assay; competition with immobilised ligand; 1 µM).
`CC(C)(C)c1nc2c(s1)c1nc(N)ncc1c1ccc(NS(=O)(=O)c3c(F)cccc3F)c(F)c12` gave a remaining activity of 103% (enzyme activity; inhibitor; radiometric; 1 µM).
With `Nc1ncnc2occ(-c3ccc(NC(=O)Nc4cc(C(F)(F)F)ccc4F)cc3)c12` the remaining signal was 0.15% (cell-free assay; inhibitor; 20 µM).
With `CC1=C(C#N)[C@@H](c2ccc3[nH]nc(C)c3c2)C(C#N)=C(c2ccc(Cl)cc2)N1` the remaining binding was 100% (cell-free assay; competition with immobilised ligand; 1 µM).
`CN1CC(Oc2cnc(C#N)cc2-c2ccn3nc(NC(=O)C4CC4)cc3c2)C1` gave an inhibition of 0% (enzyme activity; inhibitor; 1 µM).
With `Cc1ccc(C(=O)NCc2ccsc2)cc1C#Cc1cn(C(C)C)c2ncnc(N)c12` the activity vs control was 2% (enzyme activity; inhibitor; 1 µM).
With `Cc1cnc(NC2CCOCC2)nc1-n1cnc(C(=O)NC(CN)c2cc(F)cc(Cl)c2)c1` (stereo not shown) the remaining activity was 98% (enzyme activity; inhibitor; radiometric; 1 µM).
`Cc1c(C(=O)O)cc(-c2ccc(C3CCNCC3)cc2)c2ccc(-c3ccc(C(F)(F)F)cc3)cc12` gave a remaining binding of 100% (cell-free assay; competition with immobilised ligand; 1 µM).
